Pemphigus Ab inh = human desmoglein-3 autoantibody binding inhibition. 310,000 compounds, 0.48% hits. AID 588358. binding (percent of control), % at 10 µM. P32926. DSG3-coupled beads, scFv-anti-DSG3-GFP binding, flow cytometry; hits give low values;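 active means binding more than 3 SD below its plate's average and above zero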;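 further: hits lower antibody fragment binding to DSG3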
TRPC6 act = mouse TRPC6 channel activation; B-score at 10 µM; 310,000 compounds, 0.13% hits; HEK293-TRPC6 membrane potential dye fluorescence; hits give high values; Q61143;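 active means B-score of the integrated fluorescence ratio above library mean plus 3 SD, and starting fluorescence ratio within library mean plus 5 SD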;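 further: higher score means more depolarization so channel activation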
Target sequence (Q61143 whole entry, looked up): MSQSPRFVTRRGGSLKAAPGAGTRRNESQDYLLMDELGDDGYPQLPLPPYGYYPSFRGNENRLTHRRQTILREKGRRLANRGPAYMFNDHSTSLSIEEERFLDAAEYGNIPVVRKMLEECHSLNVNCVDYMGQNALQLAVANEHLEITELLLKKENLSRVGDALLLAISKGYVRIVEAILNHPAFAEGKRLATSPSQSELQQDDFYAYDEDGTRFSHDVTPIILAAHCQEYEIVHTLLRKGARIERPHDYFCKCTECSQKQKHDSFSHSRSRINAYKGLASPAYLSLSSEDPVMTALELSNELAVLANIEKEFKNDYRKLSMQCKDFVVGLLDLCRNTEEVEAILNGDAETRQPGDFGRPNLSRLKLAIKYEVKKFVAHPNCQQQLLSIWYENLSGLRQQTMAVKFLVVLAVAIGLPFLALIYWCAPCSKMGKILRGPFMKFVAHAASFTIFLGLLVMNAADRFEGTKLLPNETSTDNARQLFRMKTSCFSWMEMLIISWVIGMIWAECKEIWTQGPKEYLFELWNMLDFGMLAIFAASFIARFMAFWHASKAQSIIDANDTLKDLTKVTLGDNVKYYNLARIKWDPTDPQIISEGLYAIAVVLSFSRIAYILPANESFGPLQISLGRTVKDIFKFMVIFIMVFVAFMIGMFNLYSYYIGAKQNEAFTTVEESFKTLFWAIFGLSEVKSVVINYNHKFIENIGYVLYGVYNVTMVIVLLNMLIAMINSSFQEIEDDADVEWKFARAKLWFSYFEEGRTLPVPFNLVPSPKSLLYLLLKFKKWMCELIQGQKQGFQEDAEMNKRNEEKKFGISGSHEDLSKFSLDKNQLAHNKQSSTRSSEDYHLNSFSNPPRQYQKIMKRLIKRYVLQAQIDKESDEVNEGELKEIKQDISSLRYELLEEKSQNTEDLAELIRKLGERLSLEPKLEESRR
TRPC6 inh = mouse TRPC6 channel inhibition; B-score at 10 µM; 310,000 compounds, 1.1% hits; AID 2553; HEK293-TRPC6, membrane potential dye, ACh-evoked depolarization; hits give low values; Q61143;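 active means B-score under library mean minus 3 SD, initial fluorescence not abnormally high, positive integrated signal ratio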;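 further: B-score derived from integrated fluorescence ratio over the kinetic read; more negative B-score means stronger inhibition of depolarization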
TRPC4 PAM = allosterically enhances the mouse TRPC4 cation channel; HEK293 TRPC4beta/mu-opioid, DAMGO EC20, Fluo-4 Ca2+ flux; hits give high values; 310,000 compounds, 0.42% hits; B-score at 10 µM; Q9QUQ5;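 active means B-score of calcium response area above 5 SD of library B-scores, with initial fluorescence ratio within 5 SD of library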
TRPC4 inh = TRPC4 (mouse) channel inhibition; HEK293 TRPC4beta/mu-opioid, DAMGO-evoked Fluo4 calcium flux; hits give low values; B-score at 10 µM; 300,000 compounds, 0.39% hits;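 active means B-score over 3 SD under the library average, no early fluorescence shift, positive overall ratio signal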
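Assay system: TRPC4beta/mu-opioid receptor HEK293 cell line; compound dosing: single concentration per test compound; detection: Fluo4 Ca2+ flux fluorescence; evaluation: per-well B score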
TRPC4 act = activators of mouse TRPC4 channel. Q9QUQ5. HEK293 TRPC4beta/mu-opioid, Fluo4 calcium fluorescence; hits give high values. B-score at 10 µM. 310,000 compounds, 0.49% hits;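 active means B-score above 5 SD of library B-scores, and initial fluorescence ratio not above library mean plus 5 SD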;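 further: positive B-score marks a calcium rise read as TRPC4 activation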
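Incubation: 45 min room-temperature Fluo4 loading, 110 s read / System: HEK293 cells stably co-expressing mouse TRPC4beta and mu-opioid receptor / Signal: Fluo4 fluorescence, kinetic / Control set: buffer (low) and maximal DAMGO (high) / Measure: integrated baseline-normalised fluorescence ratio, converted to per-well B score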
Large screens that a line does not name were inactive. In the library only some 2.5% were active in any assay of this set; here they are far more common.

Cc1cc(C)nc(NC(N)=NC2CCCCC2)n1	TRPC4 inh -9
CCOC(=O)c1c(C)[nH]c(C(=O)CN2C(=O)NC3(CCCC3)C2=O)c1C	none
O=C1CCCCC1C(O)(C(=O)c1ccccc1)c1ccccc1 (configuration not stated)	none (no result: TRPC6 act, TRPC6 inh, TRPC4 PAM, TRPC4 inh, TRPC4 act)
CCN(CC)c1ccc(C(=O)OCc2cc(=O)oc3cc(O)ccc23)cc1	Pemphigus Ab inh 86
C(=N\NC1=NCCN1)/c1ccncc1	none
C/C(CC(=O)N(C(C)C)C(C)C)=N\NC(=O)COc1ccc(Cl)cc1Cl	TRPC4 inh -6
CN(C)C(CNC(=O)c1ccccc1OCc1ccc(Cl)cc1)c1ccco1 (configuration not stated)	TRPC4 inh -7
CCCN(C(=O)c1cccs1)c1nnc(-c2ccncc2)s1	Pemphigus Ab inh 78.2
CCN(CC)CCSc1nc2ccc(OC)cc2[nH]1	TRPC4 act 124
COC(=O)/C(=N\Nc1ccc(Cl)cc1)Sc1nnc(-c2ccc(OC)cc2)n1C	none
CN1c2ccccc2C(C)(C)C12CC(c1cccc(S(=O)(=O)N3CCCC3)c1)=NO2 (configuration not stated)	none
O=C(CSc1nccn1Cc1ccc(F)cc1)NC1CCCCC1	none (no result: TRPC6 act, TRPC6 inh, TRPC4 PAM, TRPC4 inh, TRPC4 act)
CCn1c(CN2CCN(C(c3ccccc3)c3ccccc3)CC2)nc2c1c(=O)n(C)c(=O)n2C	TRPC4 PAM 17
CC(C)(C)CNc1cc(N2CCCC2)ccc1[N+](=O)[O-]	none
COc1ccccc1CNC(=O)c1ccc(N2CCOCC2)c([N+](=O)[O-])c1	none
O=c1c2cc(-c3ccccc3)sc2ncn1-n1cccc1	Pemphigus Ab inh 82.4
COc1ccc(NCc2cc(=O)oc3cc(NC(C)=O)ccc23)cc1	none
Cc1cccc(-n2nc(C)c3c(C(=O)O)cc(-c4cccs4)nc32)c1	TRPC4 inh -6
O=C(CSc1nccc(-c2ccc(Br)cc2)n1)NCCc1ccccc1	Pemphigus Ab inh 69
O=C(NS(=O)(=O)Nc1ccccc1)C1=C(N2CCCC2)COC1=O	none (no result: TRPC6 act, TRPC6 inh, TRPC4 PAM, TRPC4 inh, TRPC4 act)
c1ccc(OCc2noc(CN3CCC(C4CCCCC4)C3)n2)cc1 (configuration not stated)	none
COc1ccc(-n2nc(C(=O)NCC(=O)NCc3ccc(F)cc3)c3ccccc3c2=O)cc1	none
c1cn(-c2ccc(-c3ccnc4ncnn34)cc2)cn1	none
COc1ccc(-c2noc(CNC(=O)CCCN3C(=O)[C@H]4CC=CC[C@H]4C3=O)n2)cc1	none
CC1CCN(CCCNC(=O)COc2cc(=O)n(C)c3ccccc23)CC1	none
CCN(CC)CCCNC(=O)c1cc2c(-c3ccc(Cl)cc3)nn(C)c2s1	TRPC4 PAM 16, TRPC4 act 72
Cc1cccc(N2CC(O)(c3cccs3)[N+]3=C2CCCC3)c1 (configuration not stated)	none (no result: Pemphigus Ab inh)
O=C1NC2=C(C(=O)OC2)C(c2ccc(OC(F)(F)F)cc2)N1 (configuration not stated)	none
Cc1ccc(S(=O)(=O)N(C)c2ccc(C(=O)Nc3c(C)n(C)n(-c4ccccc4)c3=O)cc2)cc1	none
CC(C)C(=O)NNC(=O)c1cc2sccc2s1	none (no result: Pemphigus Ab inh)
C/C=C\C=C/C(=O)Nc1cccc(C2=NOC3(C2)C[C@@H](C(N)=O)N(C(=O)/C=C/C=C\C)C3)c1 (some centres not stated)	Pemphigus Ab inh 68
Cc1ccc(NC2=Nc3ccccc3CC2)cc1	TRPC4 act 54
OCCN1CCN(Cc2cc(Br)cc(Br)c2O)CC1	TRPC4 act 176
Cc1cc(C)cc(C(=O)NCCC(=O)NCc2cc(=O)n(C)c(=O)n2C)c1	none
CCCc1c(O)nc(SCCN(CC)CC)[nH]c1=O	TRPC4 act 112
Cc1cccc2sc(NC(=O)c3ccc(NS(=O)(=O)c4cccs4)cc3)nc12	none
c1ccc(Nc2ncnc3sc4c(c23)CCC4)cc1	TRPC4 act 216
O=[N+]([O-])c1ccc2[nH]c(O)c(N=Nc3ccc(F)cc3)c2c1	none
O=C(NC1CCS(=O)(=O)C1)c1cnccn1 (configuration not stated)	none
CCn1nccc1C(=O)Nc1ccc(Cl)cn1	none
COc1cc(OC)c(NC(=O)c2c(-c3ccccc3)noc2C)cc1Cl	Pemphigus Ab inh 70
Cc1cc(F)ccc1S(=O)(=O)Nc1nc2ccccc2nc1Cl	none (no result: Pemphigus Ab inh)
Nc1ccc(Br)c2c1C(=O)c1ccccc1C2=O	none (no result: Pemphigus Ab inh)
Nc1c2c(nc3ccccc13)CCCC2	TRPC6 inh -5.3
Cc1ccc(-c2nc3c(c(SCC(=O)N4CCOCC4)n2)COC(C)(C)C3)cc1	none
CCc1cc(Cl)c(OC)c(C(=O)NC[C@@H]2CCCN2CC)c1O	TRPC4 act 70
CC(C)(C)c1ccc(C(=O)NC2CCN(Cc3ccccc3)CC2)cc1	none
CC1(C)CC(=O)C(C(C2=C(O)CC(C)(C)CC2=O)c2ccc(Br)s2)C(=O)C1 (configuration not stated)	TRPC4 PAM 10
COc1ccc(Cl)cc1C(=O)NCC(c1ccco1)N1CCCC1 (configuration not stated)	TRPC4 act 52 (no result: Pemphigus Ab inh)
O=C1c2cccc3cccc(c23)C(=O)N1CC1CCN(CC(O)COc2ccc3ccccc3c2)CC1 (configuration not stated)	none
CN(C)C(CNC(C(=O)Nc1ccc(F)cc1)c1ccccc1)c1ccccc1 (configuration not stated)	TRPC4 act 139
C[C@H]1CN([C@@H](C)CO)C(=O)CCCn2nncc2CO[C@H]1CN(C)S(=O)(=O)c1ccc(Oc2ccccc2)nc1	none (no result: TRPC6 act, TRPC6 inh, TRPC4 PAM, TRPC4 inh, TRPC4 act)
COc1cccc(CN2CCN(C3CCN(c4ccccc4F)CC3)CC2CCO)c1 (configuration not stated)	TRPC4 inh -5
CN(C)CCn1c(SCc2ccccc2C#N)nc2c(sc3ccccc32)c1=O	none
Cc1ccc(NCCC(=O)c2ccccc2)cc1Cl	Pemphigus Ab inh 89
CCc1noc(C)c1C(=O)Nc1nnc(CC(C)C)s1	none
CCN1CCN(C(=O)NS(=O)(=O)c2ccc(C)cc2)CC1	none
Clc1ccc(-n2cc(-c3ccc(Br)cc3)[n+]3c2CCCCC3)cc1	TRPC4 inh -6
C=CCn1c(C)nc2c(cnn2-c2ccccc2)c1=O	none
